Source: ChEMBL document CHEMBL1149103, “Anticonvulsant activity of phenylmethylenehydantoins: a structure-activity relationship study” (2004)

Tests used:
[1] = species on record: Mus musculus; assay: Anticonvulsant activity measured as effective dose required to produce a response score of 2.5 in MES assay on mice; format: functional
Outline: (§1)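 Male Swiss albino mice ([…]), pre-screened by passing a 5 min rotorod test. Compound in DMSO given ip, starting at 100 mg/kg, later doses raised or lowered to complete the dose-activity profile. After 30 min, 45 mA ([…]) for 0.2 s via auricular electrodes. Seizure scored 1 (no protection) to 4 (full), averaged over 5-6 mice per dose. Effective dose taken as the dose giving a score of 2.5; log value used for QSAR.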

[2] = species on record: Mus musculus; assay: Anticonvulsant activity expressed as log(1/EDMES(2.5)) in MES assay on mice that responded a score of 2.5; format: functional; outline: as §1

SMILES	EDMES(2.5) [1]	Log 1/EDMES(2.5) [2]
O=C1NC(=O)/C(=C/c2ccc(-c3ccccc3)cc2)N1	>200 mg/kg	-2.3
O=C1NC(=O)/C(=C/c2ccc(C(F)(F)F)cc2)N1	64 mg/kg	-1.81
Cc1cccc(/C=C2\NC(=O)NC2=O)c1	74 mg/kg	-1.87
CN(C)c1ccc(/C=C2\NC(=O)NC2=O)cc1	>200 mg/kg	-2.3
COc1ccccc1/C=C1\NC(=O)NC1=O	84 mg/kg	-1.92
CC(C)(C)c1ccc(/C=C2\NC(=O)NC2=O)cc1	>200 mg/kg	-2.3
O=C1NC(=O)/C(=C/C2CCCCC2)N1	156 mg/kg	-2.19
Cc1ccc(/C=C2\NC(=O)NC2=O)cc1	>200 mg/kg	-2.3
O=C1NC(=O)/C(=C/c2ccccc2F)N1	>200 mg/kg	-2.3
O=C1NC(=O)/C(=C/c2ccccn2)N1	141 mg/kg	-2.15
CCCCOc1ccc(/C=C2\NC(=O)NC2=O)cc1	>200 mg/kg	-2.3
O=C1NC(=O)/C(=C/c2cccc3ccccc23)N1	>200 mg/kg	-2.3
O=C1NC(=O)/C(=C\c2c(Cl)cccc2Cl)N1	72 mg/kg	-1.86
CC(C)c1ccc(/C=C2\NC(=O)NC2=O)cc1	80 mg/kg	-1.9
O=C1NC(=O)/C(=C/c2ccc(Cl)cc2Cl)N1	>200 mg/kg	-2.3
O=C1NC(=O)/C(=C/c2cccc([N+](=O)[O-])c2)N1	>200 mg/kg	-2.3
O=C1NC(=O)/C(=C/c2ccc(Cl)cc2)N1	>200 mg/kg	-2.3
O=C1NC(=O)/C(=C/c2ccc(F)cc2)N1	>200 mg/kg	-2.3
Cc1ccc(/C=C2\NC(=O)NC2=O)c(C)c1	39 mg/kg	-1.59
Cc1cc(C)c(/C=C2/NC(=O)NC2=O)c(C)c1	28 mg/kg	-1.45
O=C1NC(=O)/C(=C/c2cccc(C(F)(F)F)c2)N1	115 mg/kg	-2.06
O=C1NC(=O)/C(=C/c2ccccc2OCc2ccccc2)N1	>200 mg/kg	-2.3
CCCCc1ccc(/C=C2\NC(=O)NC2=O)cc1	121 mg/kg	-2.08
CCc1ccc(/C=C2\NC(=O)NC2=O)cc1	74 mg/kg	-1.87
COc1cccc(/C=C2\NC(=O)NC2=O)c1	>200 mg/kg	-2.3
COc1ccc(/C=C2\NC(=O)NC2=O)cc1	>200 mg/kg	-2.3
O=C1NC(=O)/C(=C/c2ccc3ccccc3c2)N1	>200 mg/kg	-2.3
O=C1NC(=O)/C(=C/c2ccc([N+](=O)[O-])cc2)N1	>200 mg/kg	-2.3

SMILES	EDMES(2.5) [1]	Log 1/EDMES(2.5) [2]
O=C1NC(=O)/C(=C/c2c[nH]c3ccccc23)N1	>200 mg/kg	-2.3
CCCOc1ccc(/C=C2\NC(=O)NC2=O)cc1	77 mg/kg	-1.89
O=C1NC(=O)/C(=C/c2cccc(Oc3ccccc3)c2)N1	>200 mg/kg	-2.3
O=C1NC(=O)/C(=C/c2ccco2)N1	167 mg/kg	-2.22
Cc1ccccc1/C=C1\NC(=O)NC1=O	59 mg/kg	-1.77
O=C1NC(=O)/C(=C/c2ccccc2)N1	125 mg/kg	-2.1
O=C1NC(=O)/C(=C/c2cccc(Cl)c2)N1	82 mg/kg	-1.91
COc1ccc(/C=C2\NC(=O)NC2=O)c(OC)c1	175 mg/kg	-2.24
Cc1cc(C)c(/C=C2\NC(=O)NC2=O)cc1C	>200 mg/kg	-2.3
O=C1NC(=O)/C(=C/c2ccccc2C(F)(F)F)N1	>200 mg/kg	-2.3
O=C1NC(=O)/C(=C/c2cccc(O)c2)N1	>200 mg/kg	-2.3
O=C1NC(=O)/C(=C/c2cccc(Br)c2)N1	89 mg/kg	-1.95
O=C1NC(=O)/C(=C/c2ccccc2Br)N1	>200 mg/kg	-2.3
O=C1NC(=O)/C(=C/c2ccccc2Cl)N1	198 mg/kg	-2.3
O=C1NC(=O)/C(=C/c2ccc3[nH]c4ccccc4c3c2)N1	>200 mg/kg	-2.3
O=C1NC(=O)/C(=C/c2ccc(OCc3ccccc3)cc2)N1	157 mg/kg	-2.2
O=C1NC(=O)/C(=C/c2ccccc2O)N1	>200 mg/kg	-2.3
O=C1NC(=O)/C(=C/c2cccc(F)c2)N1	172 mg/kg	-2.24
O=C1NC(=O)/C(=C/c2ccc(F)c(F)c2)N1	121 mg/kg	-2.08
CCOc1ccccc1/C=C1\NC(=O)NC1=O	>200 mg/kg	-2.3
CCN(CC)c1ccc(/C=C2\NC(=O)NC2=O)cc1	>200 mg/kg	-2.3
CCOc1ccc(/C=C2\NC(=O)NC2=O)cc1	107 mg/kg	-2.03
O=C1NC(=O)/C(=C/c2cccs2)N1	>200 mg/kg	-2.3
N#Cc1ccc(/C=C2\NC(=O)NC2=O)cc1	>200 mg/kg	-2.3
O=C1NC(=O)/C(=C/c2ccc(Br)cc2)N1	>200 mg/kg	-2.3
O=C1NC(=O)/C(=C/c2ccc(O)cc2)N1 [4-HYDROXYPHENYLMETHYLENE HYDANTOIN]	>200 mg/kg	-2.3
O=C1NC(=O)C(c2ccccc2)(c2ccccc2)N1 [PHENYTOIN]	30 mg/kg	-1.48
